Screens (PubChem)
Hits are enriched below; roughly 1.7% of the tested compounds scored in any of these assays.
S1P2 antag: blocks the human S1P2 receptor; inhibition, % at 5 µM; O95136; actives 0.21% (n = 97,000); cell-based S1P2 antagonist assay, inhibition at 5 uM; in the data active = inhibition above about 45%;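 note: CRE beta-lactamase reporter cells expressing human S1P2 stimulated with S1P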
Target sequence (O95136 whole entry, looked up): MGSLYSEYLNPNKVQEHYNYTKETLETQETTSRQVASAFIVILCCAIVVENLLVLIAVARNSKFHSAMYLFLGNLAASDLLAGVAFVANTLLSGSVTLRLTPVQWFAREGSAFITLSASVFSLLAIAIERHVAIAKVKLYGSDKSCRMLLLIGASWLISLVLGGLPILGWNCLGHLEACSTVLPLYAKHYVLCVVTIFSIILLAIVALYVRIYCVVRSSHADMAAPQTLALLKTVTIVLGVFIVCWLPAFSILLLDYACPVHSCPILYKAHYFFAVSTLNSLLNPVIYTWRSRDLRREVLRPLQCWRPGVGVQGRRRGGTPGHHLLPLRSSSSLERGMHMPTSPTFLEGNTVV
Rev-RRE block: disrupts HIV-1 Rev binding to RRE RNA. P05866. Rev peptide-RRE RNA binding, FRET. inhibition, % at 8 µM. actives 0.79% (n = 97,000);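 active = inhibition above the screen-wide mean plus 3 SD, cut at about 35% in these data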
Target sequence (P05866 whole entry, looked up): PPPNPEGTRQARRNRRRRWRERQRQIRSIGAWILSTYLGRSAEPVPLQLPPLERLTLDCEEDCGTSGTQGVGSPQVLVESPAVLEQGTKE
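System: Cy5-labelled duplex RRE RNA binding fluorescein-labelled HIV Rev peptide; Signal: fluorescein-to-Cy5 FRET, 480 nm excitation; Also added: labelled Rev peptide; Compound: one concentration, 8 µM nominal; Buffer or medium: HEPES pH 7.5 salt buffer with EDTA; Read-out: % inhibition of FRET ratio versus controls; Schedule: 5 min preincubation and 15 min binding, 25 °C.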
GALR2 agonist: activates the human galanin receptor 2. O43603. GALR2-expressing cells, agonist activation read-out. activation, % (concentration not given with the values). actives 0.48% (n = 140,000); in the data active = activation above about 5%, passing the limit was not always enough
GALR2 blocker: blocks the human galanin receptor 2. GALR2-expressing cells, antagonist mode. inhibition, % at 4 µM. actives 0.39% (n = 140,000); in the data active = inhibition above about 27%;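 note: cells stimulated with galanin 1-16 at roughly its EC80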
EphB4 ephrin blk: blocks human EphB4 binding to ephrin-B2. P54760. EphB4 LBD / TNYL-RAW-Alexa532 peptide, fluorescence polarization. inhibition, % at 7 µM. actives 0.15% (n = 97,000). AID 720;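 active = inhibition above the screen-wide mean inhibition plus 3 SD, cut at about 15% in these data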
S1P2 agonist: agonists of human S1P2 receptor. S1P2-expressing cell line, agonist reporter read-out. activation, % at 4.5 µM. actives 0.46% (n = 97,000); in the data active = activation above about 16%
Numbers stand for hits; 0 = inactive; - = no result shown; [ ] = another dose, or the depositor's remark.

SMILES	S1P2 antag	Rev-RRE block	GALR2 agonist	GALR2 blocker	EphB4 ephrin blk	S1P2 agonist
CC1=C(C#N)C(=O)OC(C)(C)C1	0	43	0	0	0	0
CCNc1ccc2noc3c2c1C(=O)c1ccccc1-3	0	138.2[fluorescence artefact?]	0	0	95.4[fluorescence artefact?]	0
O=c1c(/C=N/Nc2ccccc2)c(Sc2nnnn2-c2ccccc2)nc2ccccn12	0	73.0[fluorescence artefact?]	0	0	0	0
COc1ccc(OC)c(/C=c2\sc3nc(-c4cccs4)nn3c2=O)c1	0	57.4	0	0	0	0
Cn1/c(=N/N=C/c2ccc([N+](=O)[O-])cc2)sc2ccccc21	0	58	0	0	0	0
Fc1ccc(NCc2cccnc2)cc1F	0	41.2	0	0	0	0
CCN(CCNC(=O)C1CCN(S(=O)(=O)c2cccc3cccnc23)CC1)c1ccccc1	-	-	0	0	-	-
Nn1c(Nc2ccccc2)nc2ccccc2c1=O	0	0	0	0	0	0
Nc1[nH]c(=S)[nH]c(=O)c1-c1ccccc1	0	139[fluorescence artefact?]	0	0	0	0
Cc1ccc(Cn2cccc(-c3nc4ccccc4s3)c2=O)cc1	0	0	65	0	0	77
O=C(CSc1nc(-c2ccc(F)cc2)cs1)N1CCN(C(=O)c2ccco2)CC1	-	-	0	0	-	-
Cc1c(NC(=O)COC(=O)C(c2ccc(Cl)cc2)C(C)C)c(=O)n(-c2ccccc2)n1C (stereo not drawn)	0	0	0	0	16.9	0
COc1ccc(-c2ccc(C3C(C#N)=C(N)Oc4n[nH]c(C)c43)o2)cc1 (stereo not drawn)	0	52	0	0	0	0
Cc1sc2ncnc(NCc3ccco3)c2c1C	0	0	0	0	0	0
Cc1nc(C)c(C(=O)NNS(=O)(=O)c2ccc([N+](=O)[O-])cc2)s1	-	-	0	0	-	-
O=c1oc2ccccc2cc1-c1csc(Cc2nc(-c3ccc(Br)cc3)cs2)n1	0	0	0	0	0	0
COc1ccc(C2CC(c3cccc(OC)c3OC)n3nnnc3N2)cc1 (stereo not drawn)	-	-	0	0	-	-
CCOC(=O)CSc1nc2ccc(N3CCOCC3)cc2c(=O)n1Cc1ccccc1	0	0	0	0	0	0
CC(=O)c1ccc(N2C(=O)C3C(C2=O)C(C(=O)c2ccc(Cl)cc2)N2CCCC32)cc1 (stereo not drawn)	0	62.3	0	0	0	0
CCCCCCc1cc2cc(C(=O)Nc3ccc(OC)cc3)c(=O)oc2cc1O	-	-	0	0	-	-
CC(=O)c1nc(N2C(=O)CC(Cc3ccc(C)cc3)C2=O)sc1C (stereo not drawn)	-	-	0	0	-	-
CCOC(=O)c1cn(Cc2c(C)c(C)c(C)c(C)c2C)nn1	-	-	0	0	-	-
COc1cc2c(C)nc(C)c(C#N)c2cc1OC	0	0	0	0	0	20.6
Cc1ccc(C(=O)Cn2nnc3ccccc32)cc1	0	0	0	0	0	0
CCCCNC(=O)Nc1nnc(-c2ccc(Cl)cc2)o1	0	0	0	0	0	0
SMILES	S1P2 antag	Rev-RRE block	GALR2 agonist	GALR2 blocker	EphB4 ephrin blk	S1P2 agonist
C=CS(=O)(=O)c1ccc(Oc2ccc(S(=O)(=O)C=C)cc2)cc1	-	-	0	91.0	-	-
COCc1[nH]nc2c1C(c1ccc(OC)cc1)C(C#N)=C(N)O2 (stereo not drawn)	0	0	0	0	0	0
COc1ccc2[nH]c(=O)c(CN(C3CCCCC3)C(c3nnnn3Cc3ccco3)C(C)C)cc2c1 (stereo not drawn)	0	43.0	0	0	0	0
CCOc1ccc(C2C=C(c3ccc(F)cc3)Nc3ncnn32)cc1 (stereo not drawn)	0	57	0	0	0	0
COc1cc(/C=N\Nc2nc3ccccc3[nH]2)cc(OC)c1OC	0	0	0	0	0	0
CCOc1ccc2noc3c2c1C(=O)c1ccccc1-3	0	132.8[fluorescence artefact?]	0	0	0	0
CCCOc1ccc(OCCOCCN2CCc3ccccc3C2)cc1	0	0	0	0	0	0
CCN(C(=O)c1ccc(C(C)(C)C)cc1)c1nnc(Cn2nnc3ccccc32)s1	86.6	0	0	0	0	0
CCn1cc(C(=O)Nc2ccc(OC)c(OC)c2)c2cc(OC)c(OC)cc2c1=O	0	0	0	0	0	22
Cc1noc(C)c1COC(=O)[C@H](C)NS(=O)(=O)c1ccc(Cl)c(Cl)c1	0	0	14	0	0	0
Cc1cc(C)nc(NN2C(=O)/C(=C/c3ccc(O)cc3)SC2=S)n1	0	58.4	0	0	0	0
Cc1cccc2cc(CN(Cc3cccs3)S(=O)(=O)c3ccc4c(c3)OCCO4)c(=O)[nH]c12	-	-	0	0	-	-
